Source: PubChem (several laboratories)
Shown are actives, neighbours in structure and some others; about 6.7% of the full set was active somewhere.
CSC inhib = blocks cancer stem cells; cancer stem cell-like cells viability, luminescence; inhibition, % at 7.5 µM; 1.1% of 300,000 active; AID 2717; in the data active means inhibition above about 75%; inconclusive means no clear call, values can overlap the other calls; tested in HMLE shEcad cells
T cruzi repl = T. cruzi replication inhibition; T. cruzi beta-gal in NIH3T3, luminescence, 90 h; inhibition, % (concentration not given with the values); 1.4% of 300,000 active; AID 1885;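 active means mean inhibition across valid replicates above about 55%, limit read from the data; inconclusive means mean below that limit but half or more replicates reach it; inactive means mean below it, under half of replicates reach it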;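 further: signal also drops with host cell toxicity which is not excluded here; 0% = plate median of DMSO wells and 100% = zero luminescence signal; higher percent means less beta-gal luminescence so fewer parasites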
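assay system = mouse NIH/3T3 fibroblasts infected with β-gal-expressing T. cruzi Tulahuen C4 | input = 5,000 NIH/3T3 host cells per well | buffer or medium = DMEM plus 2% FBS | timing = 3 h host attachment, then at least 90 h co-culture | measured by = GalScreen luminescence, 60 min | evaluation = luminescence reflecting intracellular parasite burden, expressed as percent inhibition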
Beta apoptosis = blocks beta cell apoptosis; INS-1E cytokine-induced death, ATP luminescence, 48 h; percent of positive-control rescue, neutral wells zero; 0.8% of 300,000 active; AID 435005; protection from apoptosis, % (no concentration beside the values);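 active means Every replicate reaches about 75%, or at least half do and their mean reaches it too, limit read from the data; inconclusive means At least half of replicates reach the limit but their mean does not; inactive means Under half of replicates reach the limit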;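 further: 0% = cytokine-treated negative control wells and 100% = positive control rescue; higher means more ATP so stronger rescue from cytokine killing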
PREPL inh = inhibitors of human prolyl oligopeptidase-like enzyme PREPL. inhibition, % at 5.96 µM. recombinant PREPL, fluorescence polarization activity-based probe. AID 2751. 0.68% of 320,000 active. Q4J6C6; in the data active means inhibition above about 43%;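 further: 0% = enzyme with DMSO and 100% = wells lacking enzyme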
Target sequence (Q4J6C6 whole entry, looked up): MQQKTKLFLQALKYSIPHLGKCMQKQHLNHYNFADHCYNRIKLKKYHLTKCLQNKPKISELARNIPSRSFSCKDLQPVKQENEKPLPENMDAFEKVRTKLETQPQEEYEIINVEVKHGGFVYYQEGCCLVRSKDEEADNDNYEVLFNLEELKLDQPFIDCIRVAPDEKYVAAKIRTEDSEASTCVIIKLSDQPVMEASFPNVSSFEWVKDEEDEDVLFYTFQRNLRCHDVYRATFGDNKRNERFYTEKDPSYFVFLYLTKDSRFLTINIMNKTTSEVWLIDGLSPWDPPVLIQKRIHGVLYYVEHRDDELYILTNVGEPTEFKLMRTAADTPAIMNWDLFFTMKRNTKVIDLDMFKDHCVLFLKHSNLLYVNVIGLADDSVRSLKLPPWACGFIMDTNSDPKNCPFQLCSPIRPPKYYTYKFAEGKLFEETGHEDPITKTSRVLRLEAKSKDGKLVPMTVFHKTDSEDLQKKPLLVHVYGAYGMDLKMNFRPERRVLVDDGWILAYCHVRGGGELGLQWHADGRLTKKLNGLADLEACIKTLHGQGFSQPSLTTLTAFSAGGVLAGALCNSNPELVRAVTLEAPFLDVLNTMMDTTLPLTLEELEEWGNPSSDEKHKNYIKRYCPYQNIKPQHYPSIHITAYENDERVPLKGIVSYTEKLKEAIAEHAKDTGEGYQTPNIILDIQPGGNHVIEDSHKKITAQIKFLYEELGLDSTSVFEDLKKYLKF
NR3A LBD binder = NR3A (human) ligand-binding domain modulation; AID 1259313; NR3A LBD differential scanning fluorimetry, Tm shift; 0% = protein alone, 100% = glycine-bound protein; 2.5% of 340,000 active; Tm shift relative to glycine control, % at 25 µM;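 active means melting temperature shift of at least 10% of the positive control shift, at one fixed dose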
CHOP inhibitor = blocks CHOP induction under ER stress. AID 2732. inhibition, % at 10 µM. 3.8% of 220,000 active. CHO-K1 CHOP-promoter luciferase, tunicamycin-induced, 15-18 h;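 active means compounds that reduced the stress-induced luciferase reporter signal by more than about 70% of percent inhibition, limit read from the data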;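 further: 0% = tunicamycin plus vehicle and 100% = wells without tunicamycin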
The depositor's hits bear a star.

`CCC(=O)c1ccc(SC(=O)N(C)C)cc1O` gave CSC inhib -6.9, T cruzi repl -2.9, Beta apoptosis -5.8, PREPL inh -2.6, NR3A LBD binder -1.6 and CHOP inhibitor -15.4.
Screening CCC(c1nnnn1CCc1ccccc1)N(Cc1ccco1)Cc1cc2cc(C)cc(C)c2[nH]c1=O (centres undefined) returned CSC inhib 16.0, T cruzi repl 13.1, Beta apoptosis 21.9, PREPL inh -8.7 and NR3A LBD binder -0.2.
Screening O=C(Nc1cccc(Cl)c1)c1cc(S(=O)(=O)N2CCOCC2)cs1 returned CSC inhib 2.8, T cruzi repl -5.5, Beta apoptosis 1.2, PREPL inh -5.0 and NR3A LBD binder 31.1*.
`Cc1ccccc1OCc1nc2ccccc2c(=O)n1N` gave CSC inhib 5.0, T cruzi repl 14.2, Beta apoptosis 3.9, PREPL inh 3.7, NR3A LBD binder -3.8 and CHOP inhibitor 25.6.
Screening CC(=O)Nc1ccc(NC(=O)/C=C/c2ccccc2)cc1 returned CSC inhib 1.5, T cruzi repl -13.4, Beta apoptosis 3.8, PREPL inh 2.9, NR3A LBD binder 5.5 and CHOP inhibitor -12.3.
Screening COc1ccc(C(c2nnnn2C2CCCC2)N2CCN(C3CCCC3)CC2)cc1OC (centres undefined) returned CSC inhib -1.4, T cruzi repl 10.7, Beta apoptosis -10.6, PREPL inh 1.0, NR3A LBD binder 10.8* and CHOP inhibitor 9.5.
For Fc1ccccc1N1CCN(Cc2nc(-c3ccc(Cl)cc3Cl)no2)CC1 the results were CSC inhib 17.4, Beta apoptosis -0.4, PREPL inh 2.0, NR3A LBD binder 20.1* and CHOP inhibitor -2.9.
Cc1cc(C)n(CCC(=O)N2CCCC(N3CCN(c4cccc(Cl)c4)CC3)C2)n1 (centres undefined) was read as CSC inhib -3.1, T cruzi repl 9.9, Beta apoptosis 0.5, PREPL inh 13.5 and NR3A LBD binder -2.2.
For COc1ccccc1N1CCN(C(CNS(=O)(=O)c2ccc(C)cc2)c2cccnc2)CC1 (centres undefined) the results were CSC inhib 8.1, T cruzi repl 47.0, Beta apoptosis -1.9, PREPL inh 20.3, NR3A LBD binder 15.8* and CHOP inhibitor 19.6.
O=S(=O)(c1cc(F)ccc1F)N1CCN(c2ncnc3ccccc23)CC1 was read as CSC inhib 47.6, Beta apoptosis 104.2*, PREPL inh 11.4 and NR3A LBD binder 3.8.
CCCN1C2CCCC1CC(NC(=S)Nc1cc(C)cc(C)c1)C2 (centres undefined) was read as CSC inhib -7.4, T cruzi repl -11.5, Beta apoptosis -4.6, PREPL inh 29.3, NR3A LBD binder -0.6 and CHOP inhibitor -12.1.
For O=C(CNC(=O)c1ccc(Cl)cc1Cl)Nc1ccc(F)cc1 the results were CSC inhib 3.4, T cruzi repl -1.6, Beta apoptosis -0.8, PREPL inh 6.8, NR3A LBD binder 0.0 and CHOP inhibitor 14.6.
For O=C(CSc1nc(-c2ccccc2)nc2ccc(F)cc12)Nc1ccc(C(=O)O)cc1 the results were CSC inhib -5.1, Beta apoptosis 0.5, PREPL inh -9.1, NR3A LBD binder 15.7* and CHOP inhibitor 30.7.
CCc1ccc(N(CC(=O)NC(C)(C)CC)C(=O)CCC(=O)Nc2nccs2)cc1 was read as CSC inhib -6.2, T cruzi repl 8.4, Beta apoptosis 0.6, PREPL inh -18.3 and NR3A LBD binder -0.2.
Screening COc1ccccc1NC(=O)CSc1nc2ccccc2cc1Cc1ccccc1 returned CSC inhib 8.1, T cruzi repl 16.9, Beta apoptosis 4.5, PREPL inh -7.4, NR3A LBD binder 0.5 and CHOP inhibitor 37.0.
Screening Cc1cccc(N2CCN(S(=O)(=O)c3cccc4nonc34)CC2)c1C returned T cruzi repl 10.4, Beta apoptosis -9.3, PREPL inh 3.1, NR3A LBD binder -18.9 and CHOP inhibitor 72.8*.
CCN(CC)CCNC(=O)c1ccc(NC(=O)c2cn(-c3ccc(F)cc3)nc2-c2cccc(OC)c2)cc1 was read as CSC inhib 20.9, T cruzi repl 65.0*, Beta apoptosis 14.9, PREPL inh -17.9 and NR3A LBD binder -5.0.
`COc1ccc(-c2cn[nH]c2-c2ccc(OCC(=O)NN)cc2O)cc1` gave CSC inhib 1.7, T cruzi repl -0.1, Beta apoptosis -9.5 and NR3A LBD binder -0.5.
For O=C(NCCCN1CCCC1)c1cc2c(Cl)nc3ccccc3c2s1 the results were CSC inhib 29.3, T cruzi repl 54.4, Beta apoptosis 5.6, PREPL inh -84.0, NR3A LBD binder -1.3 and CHOP inhibitor 24.4.
Screening CCCCCN(C(=O)CCC(=O)OCC(=O)c1ccc(C(C)CC)cc1)c1c(N)n(CCCC)c(=O)[nH]c1=O (centres undefined) returned CSC inhib 3.2, T cruzi repl 11.1, Beta apoptosis -1.5, PREPL inh 8.8 and NR3A LBD binder -5.0.
For O=C(CC12CC3CC(CC(C3)C1)C2)N/N=C/c1ccc([N+](=O)[O-])o1 the results were CSC inhib 33.6, T cruzi repl 55.2*, Beta apoptosis 3.8, PREPL inh 11.2, NR3A LBD binder -99.5 and CHOP inhibitor -57.4.
`Cc1cccc2cc(/C=N/NC(=O)c3ccccc3O)c(Cl)nc12` gave CSC inhib 42.6, T cruzi repl 0.6, PREPL inh -4.0, NR3A LBD binder 29.2* and CHOP inhibitor 25.8.
`OCc1cn(-c2ccccc2)nc1-c1ccc(-c2nn(-c3ccccc3)cc2CO)cc1` gave T cruzi repl 21.7, Beta apoptosis 7.9, PREPL inh 6.4, NR3A LBD binder 23.6* and CHOP inhibitor 88.3*.
CCOCCn1c(CN(Cc2ccccc2)Cc2ccccc2)nc2c1c(=O)[nH]c(=O)n2C was read as CSC inhib -2.2, T cruzi repl 27.1, Beta apoptosis 9.4, PREPL inh 28.2, NR3A LBD binder 0.5 and CHOP inhibitor -11.6.
CCc1ccc(NC(=O)CSc2nnc(-c3n[nH]c4ccccc34)n2-c2ccccc2)cc1 was read as CSC inhib 6.4, T cruzi repl -1.6, Beta apoptosis 7.5, PREPL inh 0.7, NR3A LBD binder 22.8* and CHOP inhibitor 49.2.
`O=C(N/N=C/c1cccc([N+](=O)[O-])c1)c1c[nH]c2ccccc12` gave CSC inhib -4.6, T cruzi repl 15.8, Beta apoptosis 14.9, PREPL inh 28.4, NR3A LBD binder 27.2* and CHOP inhibitor -36.8.
For O=C(CSc1n[nH]c(-c2cc(Cl)ccc2Cl)n1)NCCN1C(=O)CSC1=O the results were CSC inhib -7.9, T cruzi repl -3.0, Beta apoptosis 2.7, PREPL inh -3.4, NR3A LBD binder -2.0 and CHOP inhibitor -24.8.
For NNC(=O)CS(=O)(=O)c1ccc(Cl)cc1 the results were CSC inhib -1.2, T cruzi repl -8.7, Beta apoptosis 1.1, PREPL inh -30.7, NR3A LBD binder 0.2 and CHOP inhibitor 12.5.
O=C1c2ccccc2C(=O)N1c1cccc(-c2csc(Nc3ccc4c(c3)OCO4)n2)c1 was read as CSC inhib -9.0, Beta apoptosis -3.9, PREPL inh 9.8 and CHOP inhibitor 8.6.
